Screens (PubChem)
Compounds with a hit are over-represented: about 3.7% of the library has one in this group of screens.
KCNK9 block – human KCNK9 channel inhibition; Q9NPC2; HEK293 KCNK9, FluxOR thallium flux fluorescence; stronger effect = lower value; B-score at 10 µM; 310,000 tested, 1.2% active; AID 488922;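 active means ratio B-score over 3 SD below the library mean, with starting fluorescence within 5 SD of its mean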;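 further: negative B-score means less thallium flux so channel inhibition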
KCNK3 block – human KCNK3 channel inhibition, primary screen. O14649. CHO-KCNK3 thallium flux, FluxOR fluorescence; stronger effect = lower value. B-score at 10 µM. 340,000 tested, 0.84% active;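 active means B-score under library mean minus 4 SD, starting fluorescence ratio at most library mean plus 5 SD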;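 further: more negative B-score means stronger inhibition of thallium flux through KCNK3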
hERG protect – shields human hERG channel from block by proarrhythmic agents; Q12809; CHO-hERG, FluxOR thallium flux, dofetilide IC70 present; activation (rescue from dofetilide block), less the hit threshold, % at 10 µM; 310,000 tested, 0.51% active;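 active means activation above the mean of controls blocked by dofetilide plus 5 SD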;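 further: thallium influx through hERG after potassium depolarization seen as dye fluorescence rise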
Target sequence (Q12809 whole entry, looked up): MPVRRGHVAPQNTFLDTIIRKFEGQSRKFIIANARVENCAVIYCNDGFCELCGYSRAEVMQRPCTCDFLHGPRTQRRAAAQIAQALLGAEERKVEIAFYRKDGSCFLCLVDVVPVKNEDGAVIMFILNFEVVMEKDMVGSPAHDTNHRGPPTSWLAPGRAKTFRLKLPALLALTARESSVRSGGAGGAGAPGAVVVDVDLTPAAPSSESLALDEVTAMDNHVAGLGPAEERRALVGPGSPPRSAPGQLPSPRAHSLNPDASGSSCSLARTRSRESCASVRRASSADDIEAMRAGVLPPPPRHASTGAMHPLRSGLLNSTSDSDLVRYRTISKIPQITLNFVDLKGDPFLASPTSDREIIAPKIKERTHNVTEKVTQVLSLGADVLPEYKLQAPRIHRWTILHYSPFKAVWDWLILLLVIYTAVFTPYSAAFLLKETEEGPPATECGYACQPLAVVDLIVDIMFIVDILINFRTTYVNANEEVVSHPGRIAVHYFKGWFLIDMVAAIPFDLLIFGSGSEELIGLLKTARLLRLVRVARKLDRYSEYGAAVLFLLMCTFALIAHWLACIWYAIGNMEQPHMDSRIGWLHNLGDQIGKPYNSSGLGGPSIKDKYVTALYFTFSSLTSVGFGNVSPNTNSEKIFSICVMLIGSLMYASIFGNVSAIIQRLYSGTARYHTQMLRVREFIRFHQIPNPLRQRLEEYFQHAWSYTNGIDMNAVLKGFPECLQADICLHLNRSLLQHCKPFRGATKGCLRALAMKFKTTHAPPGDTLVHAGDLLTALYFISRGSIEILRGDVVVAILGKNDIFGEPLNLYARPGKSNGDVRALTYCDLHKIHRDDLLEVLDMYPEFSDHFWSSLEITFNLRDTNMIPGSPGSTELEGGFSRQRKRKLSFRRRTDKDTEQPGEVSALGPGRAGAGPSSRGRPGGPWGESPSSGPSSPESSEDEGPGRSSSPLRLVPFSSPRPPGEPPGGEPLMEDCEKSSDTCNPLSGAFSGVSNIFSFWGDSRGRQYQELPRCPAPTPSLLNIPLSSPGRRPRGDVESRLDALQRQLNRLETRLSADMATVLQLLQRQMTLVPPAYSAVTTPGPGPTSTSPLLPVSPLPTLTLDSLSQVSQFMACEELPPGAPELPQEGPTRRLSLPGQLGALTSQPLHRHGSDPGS
KCNQ1 inh – inhibitors of human KCNQ1 potassium channel; P51787; CHO-K1 KCNQ1, FluxOR thallium flux fluorescence; stronger effect = higher value; B-score at 10 µM; 310,000 tested, 1.3% active;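 active means compounds whose thallium flux B-score, printed positive for inhibition, exceeds three library SD while starting fluorescence stays within three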;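 further: channel opened by potassium depolarization with thallium stimulus after 20 min compound exposure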
Kir21 block – blocks the mouse Kir2.1 inward-rectifier potassium channel; B-score at 10 µM; 310,000 tested, 0.85% active; HEK293-Kir2.1, FluxOR thallium flux fluorescence; stronger effect = lower value;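 active means fluorescence ratio B-score at or below minus 3 SD of library scores, with starting-brightness B-score within 2 SD, cut at about -4.2 in these data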;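 further: channel flux triggered by added potassium and thallium sulfate stimulus; B-score of peak minus minimum fluorescence over baseline after thallium stimulus; more negative B-score means stronger Kir2.1 block with less thallium influx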
KCNQ1 act – potentiators or activators of human KCNQ1 potassium channel; CHO-K1 KCNQ1, thallium flux FluxOR fluorescence; stronger effect = higher value; B-score at 10 µM; 310,000 tested, 0.35% active; AID 2648;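 active means fluorescence ratio B-score, a plate-corrected score, at least three library SD, with initial intensity B-score within 5 SD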
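Assay system: CHO-K1 cells stably expressing KCNQ1; Medium: assay buffer with matched DMSO; Also added: K+/Tl+ depolarizing stimulus; Dosing: single dose; Timing: dye 90 min, compound 20 min, room temperature; Measured by: kinetic FluxOR thallium fluorescence, 10-s 1-Hz baseline, 110-s post-stimulus read; Read-out: peak-minus-minimum fluorescence over initial fluorescence, negative-control normalized, B-scored.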
KCNK9 block conf – confirmation of human KCNK9 potassium channel inhibitors; shares compounds with KCNK9 block; HEK293 KCNK9 cells, FluxOR thallium flux fluorescence; inhibition, % at 10 µM; 4,900 tested, 43% active; AID 492992;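 active means thallium signal inhibited by more than 5 SD of the compound-free buffer control wells, on both duplicate plates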;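 further: 0% = assay buffer control wells without compound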
Kir2-1 spec – tests whether KCNK9 modulators also affect mouse Kir2.1. Kir2.1 cells, FluxOR thallium flux fluorescence. shares compounds with KCNK9 block. inhibition, % at 10 µM. 4,900 tested, 4% active;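 active means thallium signal drop more than 5 SD beyond the mean of the no-compound control wells, seen in both duplicate plates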;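 further: signal is fluorescence rise after thallium addition divided by baseline fluorescence; plate controls were assay buffer only for no effect and full block by chlorpromazine control for full effect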
KCNK9 uninduced – second check of KCNK9 modulator effects in non-induced HEK293 cells; FluxOR thallium flux; inhibition, % at 10 µM; shares compounds with KCNK9 block; 4,900 tested, 40% active;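 active means thallium signal drop beyond 5 SD of the untreated control mean, on both duplicate plates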;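 further: plate controls were buffer only IC0 wells for no effect and SID17386958 at its maximal inhibitory level for full effect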
Starred values were filed as active, the others as inactive; i = inactive; . = no result given.

SMILES	KCNK9 block	KCNK3 block	hERG protect	KCNQ1 inh	Kir21 block	KCNQ1 act	KCNK9 block conf	Kir2-1 spec	KCNK9 uninduced
CC(=O)Nc1ccc(OC(=O)N2CCCC2)cc1	i	i	-11	i	-0.17	i	.	.	.
COc1ccc(C(=O)Nc2cc(OCc3ccccc3)c(Cl)cc2Cl)cc1	-16*	i	-16	i	0.34	i	58%*	i	i
O=C(NC(c1ccccc1)c1c(O)ccc2ccccc12)c1ccccc1Cl (centres undefined)	-10*	-9.4*	-7	i	0.05	i	i	i	44%*
CC(=O)N1CCN(C(=O)c2cc(S(=O)(=O)N(C)Cc3ccccc3)ccc2Cl)CC1	.	i	.	.	.	.	.	.	.
Cc1ccsc1CN(C)C(=O)C(NC(=O)c1cccc(S(=O)(=O)N2CCOCC2)c1)C(C)C (centres undefined)	.	i	.	.	.	.	.	.	.
CCc1ccc(NC(=O)COc2ccc(F)cc2C(=O)c2cnn(-c3ccccc3)c2)cc1	i	i	-10	i	-0.45	i	i	i	i
Cc1cc(C)n(CC(O)COc2ccc(Cl)cc2Cl)n1 (centres undefined)	i	i	-1	i	0.71	i	.	.	.
COc1ccc(S(=O)(=O)N(CC(=O)NCc2ccco2)c2ccccc2OC)cc1	i	i	-8	i	-0.04	i	.	.	.
Cc1ccccc1NC(=S)NCC1CCN(C(C)c2ccccc2)C1 (centres undefined)	i	i	-13	i	-1.5	i	.	.	.
CCCCCCCOC(=O)C[N+](C)(C)CCOC1CC2CCC1(C)C2(C)C (centres undefined)	-11*	i	-25	13*	-8.2*	i	54%*	73%*	22%*
Cc1ccc(-c2nc3c(c(=O)c4ccccc4n3C)c(=O)n2-c2ccc(F)cc2)cc1	i	i	-8	i	0.01	i	.	.	.
CCCn1cnc2scc(-c3ccc(C)c(C)c3)c2c1=O	i	i	-8	i	-0.92	i	i	i	i
O=C(COc1ccc(Cl)cc1Cl)NCCCCc1ccccc1	i	i	-12	i	0.55	i	i	i	24%*
Cc1cccc(NC(=O)c2ccc(C(=O)c3ccccc3)cc2)n1	i	i	-17	i	0.64	i	.	.	.
COc1ccc2cc(C(=O)C3CCCN(C(=O)c4cnn(C(C)C)c4)C3)ccc2c1 (centres undefined)	i	i	-9	i	-0.95	i	i	i	i
CN(C(=O)c1ccc2c(c1)OCCO2)c1c(N)n(Cc2ccccc2)c(=O)[nH]c1=O	i	i	-13	i	-1.7	i	.	.	.
Cc1ccc(S(=O)(=O)NCCC2=CCCCC2)cc1	.	i	.	.	.	.	.	.	.
CC1Cc2ccccc2N1C(=O)/C=C/c1cccc(F)c1 (centres undefined)	i	i	-19	i	1.3	i	i	i	i
COc1cc(C(CCN2CCN(c3ccccc3)CC2)c2c(OC)cc(OC)c3c(C)cc(=O)oc23)cc(OC)c1OC (centres undefined)	i	i	-14	i	-0.05	i	i	i	i
COc1ccc(Nc2nc(Nc3ccc(OC)cc3OC)nc(N3CCN(C)CC3)n2)c(OC)c1	i	i	-14	i	-1.4	i	.	.	.
O=C(Nc1cccc(Cl)c1)c1cccc(Oc2ccc([N+](=O)[O-])cc2Cl)c1	i	i	-14	i	-1.3	i	i	i	i
Cc1ccc(S(=O)(=O)N2CC3CCCN3c3ccc(C(F)(F)F)cc32)cc1 (centres undefined)	-19*	i	-12	i	-2.3	i	66%*	i	40%*
Cc1nn(-c2cc(C(F)(F)F)ccc2Cl)c2nc(C(Cl)(Cl)Cl)[nH]c(=O)c12	i	i	-4	i	0.54	i	i	i	i
COCCCNC(=S)N1CCN(C(c2ccccc2)c2ccccc2)CC1	i	i	-9	i	-0.35	i	.	.	.
COc1ccc(OC)c(NC(=O)CSc2nccn2Cc2ccco2)c1	i	i	-8	i	-0.03	i	.	.	.
SMILES	KCNK9 block	KCNK3 block	hERG protect	KCNQ1 inh	Kir21 block	KCNQ1 act	KCNK9 block conf	Kir2-1 spec	KCNK9 uninduced
COc1ccc(C(=O)C2CCCN(C(=O)CCc3scnc3C)C2)c(C)c1 (centres undefined)	i	i	-10	i	-1.7	i	i	i	i
O=C(CN1C(=O)NC2(CCc3ccccc32)C1=O)c1c[nH]c2ccccc12 (centres undefined)	i	i	-13	i	0.51	i	.	.	.
C(=N\Nc1nc(-c2ccccc2)cs1)/c1ccncc1	i	i	-17	i	-0.89	i	.	.	.
Cc1ccc(CN2CCSc3ccc(C(=O)NC4CCN(Cc5ccccc5)CC4)cc32)cc1	i	i	-22	7*	-0.49	i	i	i	i
CN(C)CCN(C(=O)C1CCN(S(=O)(=O)c2cccs2)CC1)c1nc2c(F)cccc2s1	i	i	-12	i	0.89	i	.	.	.
Cc1ccc(NC(=O)c2cc(C)n(-c3cccc(C)c3)c2C)cc1	i	i	-11	i	0.15	i	.	.	.
CCOc1ccccc1N1CCN(C(=O)CCNS(=O)(=O)c2ccccc2F)CC1	i	i	-18	i	0.01	i	.	.	.
C(=C\c1ccco1)/C1=NN(c2ccccc2)C(c2ccco2)C1 (centres undefined)	i	i	-15	i	-2.1	i	.	.	.
C=CCc1cc(C(=O)N2CCCCC2)ccc1O	i	i	-13	i	0.49	i	.	.	.
Cn1cccc1C(=O)OCc1cc(-c2ccco2)on1	.	i	.	.	.	.	.	.	.
CCC(C(=O)Nc1ccccc1N1CCCC1)c1ccccc1 (centres undefined)	i	i	-9	i	-1.8	i	.	.	.
CCC(c1nnnn1Cc1ccco1)N1CCN(c2cc(Cl)ccc2C)CC1 (centres undefined)	-11*	i	-6	i	-0.2	i	54%*	i	42%*
N#CC1=C(SCC(=O)c2ccc(Cl)cc2)NC2=C(C(=O)CCC2)C1c1ccco1 (centres undefined)	i	i	-16	i	1.3	i	.	.	.
CC(=O)Nc1cccc(C(=O)OC(C(=O)c2ccc(C)cc2)c2ccccc2)c1 (centres undefined)	i	i	-13	i	-0.32	i	.	.	.
COc1cccc(NC(=O)CSc2nnc(Cc3cccs3)n2-c2ccc(C)cc2)c1	i	i	-6	i	0.01	i	.	.	.
Cc1ccc(-c2csc(N(CC3CCCO3)C(=O)c3ccco3)n2)cc1 (centres undefined)	-8.6*	i	-12	i	0.91	i	43%*	i	34%*
O=S(=O)(c1cccc2nsnc12)N1CCN(C/C=C\c2ccccc2)CC1	i	i	-11	i	-0.5	i	i	i	i
CCC1(O)CC(C(=O)OC)=NN1C(=O)c1ccccc1 (centres undefined)	i	i	-4	i	-0.33	i	.	.	.
COc1ccc(CN2C(=O)c3ccccc3C2=O)cc1	i	i	-9	i	1.6	i	.	.	.
